These results are taken from ChEMBL document CHEMBL1165869, “Synthesis, characterization and antihypertensive activity of pyridazinone derivatives” (2010).

The test system of the assay is Rattus norvegicus. Kind of assay: Antihypertensive activity against methyl prednisolone acetate-indcuced hypertension in normotensive albino rat assessed as reduction in mean arterial pressure at 20 mg/kg, ip after 1 hr. Conditions: route intraperitoneal. The arrangement: scale not given: the % may be the effect or the level left. It counts as functional, Artery. The essentials: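 Albino rats (200–250 g), conditioned in restrainer 10 min daily for one week; hypertension induced by s.c. methyl prednisolone acetate 20 mg/kg/wk for 2 weeks. Compound suspended in 1% CMC, given i.p.; mean arterial pressure read 1 h later in conscious rats by non-invasive tail-cuff. Groups of 5; mean ± SEM; one-way ANOVA with Dunnett test versus hypertensive control.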
Turning to `Cc1ccc(C2=NN(CN3CCCCC3)C(=O)CC2)cc1`, the Activity worked out at 35.56%.
With `Cc1ccc(C2=NN(CN3CCNCC3)C(=O)CC2)cc1` the figure was 40.98%; with `COc1ccc(C2=NN(CN3CCNCC3)C(=O)CC2)cc1`, 35.44%; with `O=C1CCC(c2ccc(Cl)cc2)=NN1CN1CCNCC1`, 28.78%.
With `O=C1CCC(c2ccc(Cl)cc2)=NN1Cn1cncn1` the figure was 29.77%.
With `CC(C)Cc1ccc(C2=NN(CN3CCNCC3)C(=O)CC2)cc1` the figure was 32.48%.
`CC(C)Cc1ccc(C2=NN(CN3CCCCC3)C(=O)CC2)cc1`: the Activity turned out to be 16.09%.
With `O=C1CCC(c2ccc(-c3ccccc3)cc2)=NN1CN1CCOCC1` the figure was 29.52%.
With `O=C1CCC(c2ccc(-c3ccccc3)cc2)=NN1CN1CCCCC1` the figure was 29.52%.
With `CN1CCN(CN2N=C(c3ccc(-c4ccccc4)cc3)CCC2=O)CC1` the figure was 25.58%; with `O=C1CCC(c2ccccc2)=NN1CN1CCOCC1`, 31.21%; with `O=C1CCC(c2ccccc2)=NN1CN1CCCC1`, 19.11%.
As to `Cc1ccc(C2=NN(CN3CCN(C)CC3)C(=O)CC2)cc1`, the Activity is reported as 39.13%.
`Cc1ccc(C2=NN(CN3c4ccccc4Sc4ccccc43)C(=O)CC2)cc1`: the Activity is on record as 34.94%.
With `Cc1ccc(C2=NN(CN3CCCC3)C(=O)CC2)cc1` the figure was 31.74%; with `COc1ccc(C2=NN(CN3CCN(C)CC3)C(=O)CC2)cc1`, 36.05%; with `COc1ccc(C2=NN(CN3c4ccccc4Sc4ccccc43)C(=O)CC2)cc1`, 33.83%.
With `O=C1CCC(c2ccccc2)=NN1CN1CCNCC1` the figure was 41.99%; with `CCc1ccc(C2=NN(CN3CCN(C)CC3)C(=O)CC2)cc1`, 47.14%.
For the compound `O=C1CCC(c2ccc(Cl)cc2)=NN1CN1CCCCC1`, the Activity is 24.84%.
As for `CN1CCN(CN2N=C(c3ccc(Cl)cc3)CCC2=O)CC1`, the Activity amounted to 39.5%.
Turning to `O=C1CCC(c2ccc(Cl)cc2)=NN1CN1c2ccccc2Sc2ccccc21`, the Activity was 38.88%.
With `O=C1CCC(c2ccc(-c3ccccc3)cc2)=NN1CN1CCCC1` the figure was 30.14%.
With `O=C1CCC(c2ccc(-c3ccccc3)cc2)=NN1Cn1cncn1` the figure was 39.5%; with `O=C1CCC(c2ccccc2)=NN1CN1c2ccccc2Sc2ccccc21`, 42.4%; with `O=C1CCC(c2ccccc2)=NN1Cn1ccc2ccccc21`, 15.81%.
With `O=C1CCC(c2ccccc2)=NN1Cn1cncn1` the figure was 38.7%.
Consider `O=C1CCC(c2ccc(Cl)cc2)=NN1CN1CCCC1`, for which the Activity stood at 30.01%.
With `CC(C)Cc1ccc(C2=NN(CN3CCN(C)CC3)C(=O)CC2)cc1` the figure was 28.29%; with `CCc1ccc(C2=NN(Cn3ccc4ccccc43)C(=O)CC2)cc1`, 32.97%.
With `CC(C)Cc1ccc(C2=NN(CN3CCOCC3)C(=O)CC2)cc1` the figure was 24.22%; with `COc1ccc(C2=NN(Cn3ccc4ccccc43)C(=O)CC2)cc1`, 32.72%.
With `COc1ccc(C2=NN(CN3CCCC3)C(=O)CC2)cc1` the figure was 31.62%.
As to `CC(C)Cc1ccc(C2=NN(Cn3cncn3)C(=O)CC2)cc1`, the Activity stood at 34.94%.
With `CCc1ccc(C2=NN(CN3CCOCC3)C(=O)CC2)cc1` the figure was 47.31%; with `CC(C)Cc1ccc(C2=NN(CN3c4ccccc4Sc4ccccc43)C(=O)CC2)cc1`, 25.58%; with `CC(C)Cc1ccc(C2=NN(CN3CCCC3)C(=O)CC2)cc1`, 32.97%.
With `COc1ccc(C2=NN(Cn3cncn3)C(=O)CC2)cc1` the figure was 29.27%.
With `CCc1ccc(C2=NN(CN3CCNCC3)C(=O)CC2)cc1` the figure was 36.05%; with `CN1CCN(CN2N=C(c3ccccc3)CCC2=O)CC1`, 39.93%.
Take `O=C1CCC(c2ccc(-c3ccccc3)cc2)=NN1CN1c2ccccc2Sc2ccccc21`: the Activity is recorded as 25.91%.
Turning to `O=C1CCC(c2ccc(-c3ccccc3)cc2)=NN1Cn1ccc2ccccc21`, the Activity came to 33.46%.
With `Cc1ccc(C2=NN(Cn3cncn3)C(=O)CC2)cc1` the figure was 41.16%; with `COc1ccc(C2=NN(CN3CCOCC3)C(=O)CC2)cc1`, 29.77%.
With `COc1ccc(C2=NN(CN3CCCCC3)C(=O)CC2)cc1` the figure was 27.16%.
With `CCc1ccc(C2=NN(CN3CCCC3)C(=O)CC2)cc1` the figure was 44.31%.
For the compound `O=C1CCC(c2ccccc2)=NN1CN1CCCCC1`, the Activity is on record as 33.46%.
With `O=C1CCC(c2ccc(-c3ccccc3)cc2)=NN1CN1CCNCC1` the figure was 30.14%.
With `Cc1ccc(C2=NN(Cn3ccc4ccccc43)C(=O)CC2)cc1` the figure was 23.85%; with `Cc1ccc(C2=NN(CN3CCOCC3)C(=O)CC2)cc1`, 14.12%.
Turning to `O=C1CCC(c2ccc(Cl)cc2)=NN1CN1CCOCC1`, the Activity is given as 25.83%.
With `CCc1ccc(C2=NN(CN3CCCCC3)C(=O)CC2)cc1` the figure was 30.51%; with `CCc1ccc(C2=NN(CN3c4ccccc4Sc4ccccc43)C(=O)CC2)cc1`, 36.17%.
Regarding `O=C1CCC(c2ccc(Cl)cc2)=NN1Cn1ccc2ccccc21`, the Activity was determined as 36.3%.
Take `CCc1ccc(C2=NN(Cn3cncn3)C(=O)CC2)cc1`: the Activity stood at 29.52%.
Take `CC(C)Cc1ccc(C2=NN(Cn3ccc4ccccc43)C(=O)CC2)cc1`: the Activity was 28.91%.
With `NNc1nncc2ccccc12` [HYDRALAZINE] the figure was 40.76%.
